Active and inactive are the calls of the source. The rule behind the calls is not given here.
What was measured:
[1] = biological target: T1, Polyunsaturated fatty acid lipoxygenase ALOX15 (Homo sapiens, UniProt P16050); assay: Inhibition of human 15-LOX-1 assessed as reduction in conversion of linoleic acid to 13(S)-HpODE incubated for 10 mins followed by linoleic acid addition by UV-absorbance analysis
T1 sequence (P16050 whole entry): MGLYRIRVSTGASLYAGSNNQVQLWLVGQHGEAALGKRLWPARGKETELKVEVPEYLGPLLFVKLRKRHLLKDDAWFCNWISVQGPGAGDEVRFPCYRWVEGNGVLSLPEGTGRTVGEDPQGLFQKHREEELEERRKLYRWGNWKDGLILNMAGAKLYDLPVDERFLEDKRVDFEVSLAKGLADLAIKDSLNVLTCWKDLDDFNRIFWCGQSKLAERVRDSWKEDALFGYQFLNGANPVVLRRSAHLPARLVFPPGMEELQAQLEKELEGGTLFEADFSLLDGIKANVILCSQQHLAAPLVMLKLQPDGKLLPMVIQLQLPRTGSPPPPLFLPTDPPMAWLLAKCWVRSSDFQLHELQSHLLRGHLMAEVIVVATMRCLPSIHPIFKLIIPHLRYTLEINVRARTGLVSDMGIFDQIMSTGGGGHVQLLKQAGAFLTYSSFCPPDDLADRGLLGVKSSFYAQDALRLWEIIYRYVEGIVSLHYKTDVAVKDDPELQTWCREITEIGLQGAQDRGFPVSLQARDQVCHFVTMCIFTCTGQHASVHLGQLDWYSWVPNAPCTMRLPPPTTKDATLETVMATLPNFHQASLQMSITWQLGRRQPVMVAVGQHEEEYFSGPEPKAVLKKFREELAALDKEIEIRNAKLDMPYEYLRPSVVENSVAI

[2] = biological target: T2, Polyunsaturated fatty acid lipoxygenase ALOX15 (Mus musculus) (UniProt P39654); assay: Inhibition of 15-LOX-1 in mouse HT22 cells assessed as protection against glutamate-induced cell death by measuring increase in cell viability at 10 uM incubated up to 8 hrs following glutamate challenge by MTT assay; format: cell-based; settings: HT-22
T2 sequence (whole entry): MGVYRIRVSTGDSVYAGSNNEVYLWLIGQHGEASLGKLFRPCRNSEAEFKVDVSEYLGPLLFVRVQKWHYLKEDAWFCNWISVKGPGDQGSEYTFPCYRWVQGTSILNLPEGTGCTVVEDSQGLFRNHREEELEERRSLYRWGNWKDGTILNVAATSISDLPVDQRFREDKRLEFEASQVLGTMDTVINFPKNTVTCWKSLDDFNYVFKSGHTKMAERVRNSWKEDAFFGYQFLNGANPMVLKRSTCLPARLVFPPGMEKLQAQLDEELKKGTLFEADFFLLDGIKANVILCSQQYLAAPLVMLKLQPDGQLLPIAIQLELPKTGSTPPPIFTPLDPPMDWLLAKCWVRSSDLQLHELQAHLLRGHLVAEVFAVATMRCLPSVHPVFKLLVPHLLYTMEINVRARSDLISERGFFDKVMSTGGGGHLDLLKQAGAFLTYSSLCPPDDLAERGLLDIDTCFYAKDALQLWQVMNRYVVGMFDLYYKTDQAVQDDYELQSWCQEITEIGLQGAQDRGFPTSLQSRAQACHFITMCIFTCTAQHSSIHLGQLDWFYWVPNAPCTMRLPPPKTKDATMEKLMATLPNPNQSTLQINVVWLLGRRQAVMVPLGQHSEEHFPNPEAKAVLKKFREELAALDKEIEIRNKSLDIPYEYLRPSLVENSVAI
Summary of the method: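 HT-22 cells were seeded at 8x10^3 per well and incubated overnight. They were challenged with 4 mM glutamate in DMEM/10% FCS. Inhibitor was given either with glutamate (1-20 µM; PD146176 at 1 µM) or added at 5 or 10 µM 2, 4, 6 or 8 h after glutamate. After 14-16 h, MTT was added at 0.5 mg/mL for 1 h at 37 °C. Formazan was dissolved in DMSO and read at 570 nm minus 630 nm background, expressed relative to control. Three experiments were run with 6-8 replicates each.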

[3] = biological target: T2, Polyunsaturated fatty acid lipoxygenase ALOX15 (Mus musculus); assay: Inhibition of 15-LOX-1 in mouse HT22 cells assessed as protection against glutamate-induced cell impedance at 5 to 10 uM cotreated with glutamate measured for 16 to 20 hrs by real time cell viability assay; format: cell-based; settings: HT-22
Summary of the method: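 HT-22 cells were seeded at 8x10^3 per well, incubated overnight, then given 4 mM glutamate. Inhibitor was either co-applied (1-20 µM; PD146176 at 1 µM) or added at 10 µM 2, 4, 6 or 8 h after glutamate. Impedance was recorded in real time for 16-20 h, with cell index normalized just before glutamate addition.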

[4] = biological target: T3, Polyunsaturated fatty acid lipoxygenase ALOX15 (Homo sapiens) (UniProt P16050); assay: Competitive inhibition of human 15-LOX-1 assessed as apparent Vmax at 5 uM by Lineweaver-Burk plot analysis (reference value: 1.6 +/- 0.2 10^-4abs/s)
T3 sequence (whole entry): T1 sequence (P16050 whole entry)
Summary of the method: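 Purified enzyme activity was read as UV absorbance at 234 nm of the product formed from linoleic acid substrate, in 96-well format. Substrate-dependence runs were done with and without inhibitor. Apparent Km and Vmax were derived from Lineweaver-Burk plots.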

[5] = biological target: T2, Polyunsaturated fatty acid lipoxygenase ALOX15 (Mus musculus); assay: Inhibition of 15-LOX-1 in C57bl/6 mouse precision-cut lung slices assessed as reduction in LPS-stimulated IL-12b mRNA expression level at 50 uM incubated for 20 hrs followed by LPS stimulation for 4 hrs in presence of linoleic acid by RT-qPCR analysis
Summary of the method: (§1)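 Lung slices, 250 μm, were cut from agarose-filled lungs of male C57bl/6 mice aged 8-10 weeks and cultured at 37 °C in 5% CO2 in supplemented DMEM, 3 slices per well. Inhibitor was given for 20 h with 10 μM linoleic acid. For the last 4 h, 10 ng/ml LPS plus 10 ng/ml IFNγ were added. Read-out was RT-qPCR (10 ng cDNA, GAPDH assay included), in duplicate or triplicate wells, as fold change versus LPS/linoleic acid control, with 4-6 independent experiments.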

[6] = biological target: T2, Polyunsaturated fatty acid lipoxygenase ALOX15 (Mus musculus); assay: Inhibition of 15-LOX-1 in C57bl/6 mouse precision-cut lung slices assessed as reduction in LPS-stimulated TNFalpha mRNA expression level at 50 uM incubated for 20 hrs followed by LPS stimulation for 4 hrs in presence of linoleic acid by RT-qPCR analysis; summary of the method: as §1
[7] = species on record: Mus musculus; assay: Toxicity in C57bl/6 mouse precision-cut lung slices assessed as decrease in tissue viability up to 50 uM after 20 hrs in presence of linoleic acid by lactate dehydrogenase release assay; format: organism-based; settings: in vivo
Summary of the method: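 Mouse lung slices were cultured with inhibitor and 10 μM linoleic acid for 20 h at 37 °C. LDH released into the medium was measured by automated analyzer.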

[8] = biological target: T1, Polyunsaturated fatty acid lipoxygenase ALOX15; assay: Competitive inhibition of human 15-LOX-1 assessed as reduction in conversion of linoleic acid to 13(S)-HpODE incubated for 10 mins followed by linoleic acid addition by Lineweaver-Burk plot analysis

IC50 [1]: 12.4 µM | Vmax(app) [4]: 1.5 ×10⁻⁴ abs/s | inhibition [5]: 50% | inhibition [6]: 50% | Ki [8]: 3.3 µM
Structure (SMILES): CCCCNC(=O)c1cc(-c2ccccc2)sc1N
inhibition [2]: Active | inhibition [3]: Active | Activity [7]: Non-Toxic
